Converted amounts (≈) assume the structure as drawn. The source made the active and inactive calls.
What was measured:
Nakaseomyces glabratus [1] = experiment: Antifungal activity against 2.44 x 10^8 CFU fluconazole-susceptible Candida glabrata isolate 4293 infected neutropenic CD1 mouse disseminated candidiasis model assessed as reduction in kidney tissue fungal burden at 1 mg/kg/day, ip administered 24 hrs post infection measured 7 days post infection by colony count method; assay type: functional, organism-based
Procedure, shortened: (§1)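 Neutropenia induced in male CD1 mice (25 g) with cyclophosphamide 200 mg/kg i.p. on days −4, +1 and +4. Mice were infected i.v. via the tail vein (0.2 ml). Drug was given i.p. at […], starting 24 h post-challenge, for 6 consecutive days. Kidney pairs were homogenized on day 7 and plated on Sabouraud dextrose agar for CFU counts. Groups had 7–8 mice.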

Nakaseomyces glabratus [2] = experiment: Fungistatic activity against Candida glabrata isolate 4293 assessed as 99.9% reduction of initial fungal load at 0.5 times MIC after 48 hrs using colony count method by time-kill method; assay type: functional, organism-based
Procedure, shortened: (§2)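 0.5 McFarland suspension from a 48-h plate, diluted 1:10 into MOPS-buffered RPMI 1640 with drug at 0.5× or 8× MIC. Shaken at 35°C; sampled at 0, 2, 4, 8 and 24 h, serially diluted and plated in triplicate on Sabouraud agar for 48 h at 35°C. Detection limit 20 CFU/ml; fungicidal = 99.9% fall from initial inoculum. Each isolate tested at least twice.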

Nakaseomyces glabratus [3] = experiment: Fungistatic activity against Candida glabrata 4370 assessed as 99.9% reduction of int initial fungal load at 8 times MIC after 48 hrs using colony count method by time-kill method; assay type: functional, organism-based; procedure, shortened: as §2
Nakaseomyces glabratus [4] = experiment: Fungistatic activity against Candida glabrata isolate 4198 assessed as 99.9% reduction of initial fungal load at 0.5 times MIC after 48 hrs using colony count method by time-kill method; assay type: functional, organism-based; procedure, shortened: as §2
Candida parapsilosis [5] = experiment: Fungistatic activity against Candida parapsilosis ATCC 22019 assessed as 99.9% reduction of int initial fungal load at 8 times MIC after 48 hrs using colony count method by time-kill method; assay type: functional, organism-based
Nakaseomyces glabratus [6] = experiment: Fungicidal activity against Candida glabrata isolate 4205 assessed as 99.9% reduction of initial fungal load at 8 times MIC […] using colony count method by time-kill method; assay type: functional, organism-based
Procedure, shortened: (§3)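 Time-kill assay. The inoculum was set to 0.5 McFarland in water and diluted 1:10 into MOPS-buffered RPMI 1640 with drug at 0.5× or 8× MIC, then shaken at 35°C. Samples were taken at 0, 2, 4, 8 and 24 h, serially diluted and plated in triplicate on Sabouraud agar, with 48 h at 35°C. Detection limit was 20 CFU/ml. Fungicidal was defined as a 99.9% drop from the initial inoculum. Each isolate was tested at least twice.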

Nakaseomyces glabratus [7] = experiment: Antifungal activity against Candida glabrata isolate 4198 after 48 hrs by microdilution method; assay type: functional; conditions: isolate 4198, 48 h
Procedure, shortened: (§4)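 CLSI M27-A2 broth microdilution. Final ranges: POS, CAS, AMB 0.0078–8.0 μg/ml; FLC 0.125–64 μg/ml. Incubated at 35°C, read at 24 and 48 h by OD490. MIC for POS, FLC, CAS: first concentration giving 50% lower turbidity than control; for AMB: 90% lower. Run in quintuplicate; C. parapsilosis ATCC 22019 as quality control.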

Nakaseomyces glabratus [8] = experiment: Fungistatic activity against Candida glabrata isolate 4205 assessed as 99.9% reduction of initial fungal load at 0.5 times MIC after 48 hrs using colony count method by time-kill method; assay type: functional, organism-based; procedure, shortened: as §2
Nakaseomyces glabratus [9] = experiment: Antifungal activity against 1.04 x 10^8 CFU fluconazole-susceptible Candida glabrata isolate 4293 infected neutropenic CD1 mouse disseminated candidiasis model assessed as reduction in kidney tissue fungal burden at 1 mg/kg/day, ip administered 24 hrs post infection measured 7 days post infection by colony count method; assay type: functional, organism-based; procedure, shortened: as §1
Candida parapsilosis [10] = experiment: Fungistatic activity against Candida parapsilosis ATCC 22019 assessed as 99.9% reduction of int initial fungal load at 0.5 times MIC after 48 hrs using colony count method by time-kill method; assay type: functional, organism-based
Nakaseomyces glabratus [11] = experiment: Antifungal activity against Candida glabrata isolate 4370 after 48 hrs by microdilution method; assay type: functional; procedure, shortened: as §4
Nakaseomyces glabratus [12] = experiment: Antifungal activity against Candida glabrata isolate 4205 after 48 hrs by microdilution method; assay type: functional; procedure, shortened: as §4
Nakaseomyces glabratus [13] = experiment: Fungistatic activity against Candida glabrata 4370 assessed as 99.9% reduction of int initial fungal load at 0.5 times MIC after 48 hrs using colony count method by time-kill method; assay type: functional, organism-based; procedure, shortened: as §2
Nakaseomyces glabratus [14] = experiment: Fungicidal activity against Candida glabrata isolate 4293 assessed as 99.9% reduction of initial fungal load at 8 times MIC […] using colony count method by time-kill method; assay type: functional, organism-based
Nakaseomyces glabratus [15] = experiment: Fungicidal activity against Candida glabrata isolate 4198 assessed as 99.9% reduction of initial fungal load at 8 times MIC after 48 hrs using colony count method by time-kill method; assay type: functional, organism-based; conditions: in the assay text read “after 24 hrs” for “after 48 hrs”; procedure, shortened: as §3
Candida parapsilosis [16] = experiment: Antifungal activity against Candida parapsilosis ATCC 22019 after 48 hrs by microdilution method; assay type: functional; conditions: Lodderomyces parapsilosis, ATCC 22019, 48 h; procedure, shortened: as §4
Nakaseomyces glabratus [17] = experiment: Antifungal activity against Candida glabrata isolate 4293 after 48 hrs by microdilution method; assay type: functional; procedure, shortened: as §4
Nakaseomyces glabratus [18] = experiment: Antifungal activity against Candida glabrata isolate 4205 after 24 hrs by microdilution method; assay type: functional; procedure, shortened: as §4
Nakaseomyces glabratus [19] = experiment: Antifungal activity against Candida glabrata isolate 4198 after 24 hrs by microdilution method; assay type: functional; conditions: isolate 4198, 24 h; procedure, shortened: as §4
Nakaseomyces glabratus [20] = experiment: Antifungal activity against Candida glabrata isolate 4293 after 24 hrs by microdilution method; assay type: functional
Procedure, shortened: (§5)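 CLSI M27-A2 broth microdilution. Final drug ranges were 0.0078–8.0 μg/ml for POS, CAS and AMB, and 0.125–64 μg/ml for FLC. Plates were incubated at 35°C and read by OD490 at 24 h. The MIC was the first concentration giving 50% turbidity reduction versus control (POS, FLC, CAS) or 90% (AMB). Run in quintuplicate.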

Candida parapsilosis [21] = experiment: Antifungal activity against Candida parapsilosis ATCC 22019 after 24 hrs by microdilution method; assay type: functional; conditions: Lodderomyces parapsilosis, ATCC 22019, 24 h; procedure, shortened: as §5
Nakaseomyces glabratus [22] = experiment: Antifungal activity against Candida glabrata isolate 4370 after 24 hrs by microdilution method; assay type: functional; procedure, shortened: as §4
Nakaseomyces glabratus [23] = experiment: Fungistatic activity against Candida glabrata isolate 4198 assessed as 99.9% reduction of initial fungal load at 8 times MIC after 48 hrs using colony count method by time-kill method; assay type: functional, organism-based; procedure, shortened: as §2
Nakaseomyces glabratus [24] = experiment: Fungistatic activity against Candida glabrata isolate 4293 assessed as 99.9% reduction of initial fungal load at 8 times MIC after 48 hrs using colony count method by time-kill method; assay type: functional, organism-based; procedure, shortened: as §2
Nakaseomyces glabratus [25] = experiment: Antifungal activity against fluconazole-resistant Candida glabrata isolate 4198 infected neutropenic CD1 mouse disseminated candidiasis model assessed as reduction in kidney tissue fungal burden at 30 mg/kg/day, po administered 24 hrs post infection measured 7 days post infection by colony count method; assay type: functional, organism-based
Procedure, shortened: (§6)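 Male CD1 mice (25 g) made neutropenic with cyclophosphamide 200 mg/kg i.p. on days −4, +1 and +4, then infected i.v. via the lateral tail vein (0.2 ml). Dosing started 24 h post-challenge, once daily for 6 days, 0.2 ml: POS by oral gavage, FLC i.p. On day 7, homogenized kidneys (entire organ) plated on Sabouraud agar; CFU per kidney pair; 7–8 mice per group.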

Nakaseomyces glabratus [26] = experiment: Antifungal activity against 1.04 x 10^8 CFU fluconazole-susceptible Candida glabrata isolate 4293 infected neutropenic CD1 mouse disseminated candidiasis model assessed as reduction in kidney tissue fungal burden at 25 mg/kg/day, ip administered 24 hrs post infection measured 7 days post infection by colony count method; assay type: functional, organism-based
Nakaseomyces glabratus [27] = experiment: Fungistatic activity against Candida glabrata isolate 4205 assessed as 99.9% reduction of initial fungal load at 8 times MIC after 48 hrs using colony count method by time-kill method; assay type: functional, organism-based
Nakaseomyces glabratus [28] = experiment: Antifungal activity against 2.44 x 10^8 CFU fluconazole-susceptible Candida glabrata isolate 4293 infected neutropenic CD1 mouse disseminated candidiasis model assessed as reduction in kidney tissue fungal burden at 25 mg/kg/day, ip administered 24 hrs post infection measured 7 days post infection by colony count method; assay type: functional, organism-based; procedure, shortened: as §6
Nakaseomyces glabratus [29] = experiment: Antifungal activity against fluconazole-susceptible Candida glabrata isolate 4205 infected neutropenic CD1 mouse disseminated candidiasis model assessed as reduction in kidney tissue fungal burden at 30 mg/kg/day, po administered 24 hrs post infection measured 7 days post infection by colony count method; assay type: functional, organism-based; procedure, shortened: as §6
Nakaseomyces glabratus [30] = experiment: Antifungal activity against 1.04 x 10^8 CFU fluconazole-susceptible Candida glabrata isolate 4293 infected neutropenic CD1 mouse disseminated candidiasis model assessed as reduction in kidney tissue fungal burden at 30 mg/kg/day, po administered 24 hrs post infection measured 7 days post infection by colony count method; assay type: functional, organism-based; procedure, shortened: as §6
Nakaseomyces glabratus [31] = experiment: Antifungal activity against 2.44 x 10^8 CFU fluconazole-susceptible Candida glabrata isolate 4293 infected neutropenic CD1 mouse disseminated candidiasis model assessed as reduction in kidney tissue fungal burden at 15 mg/kg/day, po administered 24 hrs post infection measured 7 days post infection by colony count method; assay type: functional, organism-based; procedure, shortened: as §6

| SMILES | Activity (Nakaseomyces glabratus [1]) | Activity (Nakaseomyces glabratus [2]) | Activity (Nakaseomyces glabratus [3]) | Activity (Nakaseomyces glabratus [4]) | Activity (Candida parapsilosis [5]) | Activity (Nakaseomyces glabratus [6]) | MIC (Nakaseomyces glabratus [7]) [µg/mL] | Activity (Nakaseomyces glabratus [8]) | Activity (Nakaseomyces glabratus [9]) | Activity (Candida parapsilosis [10]) | MIC (Nakaseomyces glabratus [11]) [µg/mL] | MIC (Nakaseomyces glabratus [12]) [µg/mL] | Activity (Nakaseomyces glabratus [13]) | Activity (Nakaseomyces glabratus [14]) | Activity (Nakaseomyces glabratus [15]) | MIC (Candida parapsilosis [16]) [µg/mL] | MIC (Nakaseomyces glabratus [17]) [µg/mL] | Activity (Nakaseomyces glabratus [23]) | Activity (Nakaseomyces glabratus [24]) | Activity (Nakaseomyces glabratus [25]) | other results |
| --- | --- | --- | --- | --- | --- | --- | --- | --- | --- | --- | --- | --- | --- | --- | --- | --- | --- | --- | --- | --- | --- |
| C[C@@H]1[C@H](O)[C@@H](C)/C=C/C=C/C=C/C=C/C=C/C=C/C=C/[C@H](O[C@@H]2O[C@H](C)[C@@H](O)[C@H](N)[C@@H]2O)C[C@@H]2O[C@](O)(C[C@@H](O)C[C@@H](O)[C@H](O)CC[C@@H](O)C[C@@H](O)CC(=O)O[C@H]1C)C[C@H](O)[C@H]2C(=O)O [AMPHOTERICIN B] | Active | Active | Active | Active | Active | Active | 0.5 (≈ 0.541 µM) | Active | Active | Active | 1 (≈ 1.08 µM) | 0.5 (≈ 0.541 µM) | Active | Active | Active | 1 (≈ 1.08 µM) | 0.5 (≈ 0.541 µM) | – | – | – | – |
| CC[C@H](C)C[C@H](C)CCCCCCCCC(=O)N[C@H]1C[C@@H](O)[C@@H](NCCN)NC(=O)[C@@H]2[C@@H](O)CCN2C(=O)[C@H]([C@H](O)CCN)NC(=O)[C@H]([C@H](O)[C@@H](O)c2ccc(O)cc2)NC(=O)[C@@H]2C[C@@H](O)CN2C(=O)[C@H]([C@@H](C)O)NC1=O [CASPOFUNGIN] | Active | Active | – | Active | – | inactive | – | Active | Active | Active | – | – | Active | inactive | inactive | – | – | – | – | – | MIC (Nakaseomyces glabratus [18]): 0.25 µg/mL (≈ 0.229 µM); MIC (Nakaseomyces glabratus [19]): 0.25 µg/mL (≈ 0.229 µM); MIC (Nakaseomyces glabratus [20]): ≤ 0.03 µg/mL; MIC (Candida parapsilosis [21]): 0.25 µg/mL (≈ 0.229 µM); MIC (Nakaseomyces glabratus [22]): 0.125 µg/mL (≈ 0.114 µM) |
| OC(Cn1cncn1)(Cn1cncn1)c1ccc(F)cc1F [FLUCONAZOLE] | Active | Active | Active | Active | Active | – | > 64 | Active | – | Active | 16 (≈ 52.2 µM) | 1 (≈ 3.27 µM) | Active | – | – | 4 (≈ 13.1 µM) | 32 (≈ 104 µM) | Active | Active | inactive | Activity (Nakaseomyces glabratus [26]): inactive; Activity (Nakaseomyces glabratus [27]): Active; Activity (Nakaseomyces glabratus [28]): Active; Activity (Nakaseomyces glabratus [29]): Active |
| CC[C@@H]([C@H](C)O)n1ncn(-c2ccc(N3CCN(c4ccc(OC[C@@H]5CO[C@@](Cn6cncn6)(c6ccc(F)cc6F)C5)cc4)CC3)cc2)c1=O [POSACONAZOLE] | – | Active | Active | Active | Active | – | 0.5 (≈ 0.713 µM) | Active | inactive | Active | 0.06 (≈ 0.0856 µM) | ≤ 0.03 | Active | – | – | ≤ 0.03 | 0.25 (≈ 0.357 µM) | Active | Active | Active | Activity (Nakaseomyces glabratus [30]): Active; Activity (Nakaseomyces glabratus [31]): Active; Activity (Nakaseomyces glabratus [26]): Active; Activity (Nakaseomyces glabratus [27]): Active; Activity (Nakaseomyces glabratus [28]): Active; Activity (Nakaseomyces glabratus [29]): Active |
